ChEMBL document CHEMBL4052657, “Design, synthesis and biological evaluation of sulfonamide-substituted diphenylpyrimidine derivatives (Sul-DPPYs) as potent focal adhesion kinase (FAK) inhibitors with antitumor activity” (Bioorg Med Chem, 2017)
Blank lines part the entries; values can stand above or below the molecule they belong to.

Assays:
L02 = test: Antiproliferative activity against human LO2 cells after 72 hrs by CCK8 assay; conditions: L02, 72 h
Ramos = test: Antiproliferative activity against human Ramos cells after 72 hrs by CCK8 assay; format: functional, cell-based
Outline: (§1)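 Cells in RPMI-1640 with 10% FBS and 1% penicillin-streptomycin, 37 °C, 5% CO2. Seeded at 3,000 to 5,000 cells/well and grown one day, then exposed to compound for 72 h at 1.25 to 40 µmol/L, five replicates per concentration. CCK-8 read-out is absorbance at 450 nm. Dose-response curves used five concentrations. IC50 is the mean of at least three separate experiments.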

ASPC1 [1] = test: Antiproliferative activity against human AsPC1 cells after 72 hrs by CCK8 assay; conditions: ASPC1, 72 h
NCI-H1975 = test: Antiproliferative activity against gefitinib-resistant human NCI-H1975 cells harboring FAK after 72 hrs by CCK8 assay; format: functional, cell-based; conditions: NCI-H1975, 72 h; outline: as §1
BXPC-3 = test: Antiproliferative activity against human BxPC3 cells after 72 hrs by CCK8 assay; conditions: BXPC-3, 72 h
PANC-1 [2] = test: Antiproliferative activity against human PANC1 cells after 72 hrs by CCK8 assay; conditions: PANC-1, 72 h
ASPC1 [3] = test: Antiproliferative activity against human AsPC1 cells assessed as cell viability at 1.25 uM after 24 hrs by CCK8 assay relative to control; format: functional; conditions: ASPC1, 24 h, read-out: Activity
PANC-1 [4] = test: Antiproliferative activity against human PANC1 cells assessed as cell viability at 0.5 uM after 24 hrs by CCK8 assay relative to control; format: functional; conditions: PANC-1, 24 h, read-out: Activity
ASPC1 [5] = test: Antiproliferative activity against human AsPC1 cells assessed as cell viability at 10 uM after 72 hrs by CCK8 assay (reference value: 96.9%); format: functional; conditions: ASPC1, 72 h, read-out: Activity
PANC-1 [6] = test: Antiproliferative activity against human PANC1 cells assessed as cell viability at 8 uM after 48 hrs by CCK8 assay (reference value: 99%); format: functional; conditions: PANC-1, 48 h, read-out: Activity
ASPC1 [7] = test: Induction of apoptosis in human AsPC1 cells assessed as late apoptotic cells at 1 uM after 72 hrs by Annexin-V-FITC/propidium iodide staining based flow cytometry relative to control; format: functional
Outline: (§2)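 AsPC-1 cells at 2 to 5 ×10⁵ cells/well were treated for 72 h with DMSO solvent control or compound at 1, 5 or 10 µM in medium with 5% FBS. Cells were then […], stained with annexin V-FITC/propidium iodide and analysed by flow cytometry.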

ASPC1 [8] = test: Antiproliferative activity against human AsPC1 cells assessed as cell viability at 1.25 uM after 48 hrs by CCK8 assay (reference value: 98.6%); format: functional; conditions: ASPC1, 48 h, read-out: Activity
ASPC1 [9] = test: Induction of apoptosis in human AsPC1 cells assessed as early apoptotic cells at 1 uM after 72 hrs by Annexin-V-FITC/propidium iodide staining based flow cytometry relative to control; format: functional; outline: as §2
ASPC1 [10] = test: Antiproliferative activity against human AsPC1 cells assessed as cell viability at 5 uM after 24 hrs by CCK8 assay relative to control; format: functional; conditions: ASPC1, 24 h, read-out: Activity
PANC-1 [11] = test: Antiproliferative activity against human PANC1 cells assessed as cell viability at 0.5 uM after 48 hrs by CCK8 assay (reference value: 99%); format: functional; conditions: PANC-1, 48 h, read-out: Activity
PANC-1 [12] = test: Antiproliferative activity against human PANC1 cells assessed as cell viability at 2 uM after 48 hrs by CCK8 assay (reference value: 99%); format: functional; conditions: PANC-1, 48 h, read-out: Activity
ASPC1 [13] = test: Antiproliferative activity against human AsPC1 cells assessed as cell viability at 5 uM after 48 hrs by CCK8 assay (reference value: 98.6%); format: functional; conditions: ASPC1, 48 h, read-out: Activity
ASPC1 [14] = test: Antiproliferative activity against human AsPC1 cells assessed as cell viability at 1.25 uM after 72 hrs by CCK8 assay (reference value: 96.9%); format: functional; conditions: ASPC1, 72 h, read-out: Activity
ASPC1 [15] = test: Induction of apoptosis in human AsPC1 cells assessed as viable cells at 5 uM after 72 hrs by Annexin-V-FITC/propidium iodide staining based flow cytometry relative to control; format: functional; conditions: ASPC1, 72 h, read-out: Activity; outline: as §2
ASPC1 [16] = test: Antiproliferative activity against human AsPC1 cells assessed as cell viability at 10 uM after 24 hrs by CCK8 assay relative to control; format: functional; conditions: ASPC1, 24 h, read-out: Activity
ASPC1 [17] = test: Induction of apoptosis in human AsPC1 cells assessed as necrotic cells at 5 uM after 72 hrs by Annexin-V-FITC/propidium iodide staining based flow cytometry relative to control; format: functional; outline: as §2
PANC-1 [18] = test: Antiproliferative activity against human PANC1 cells assessed as cell viability at 0.5 uM after 72 hrs by CCK8 assay (reference value: 97.5%); format: functional; conditions: PANC-1, 72 h, read-out: Activity
ASPC1 [19] = test: Induction of apoptosis in human AsPC1 cells assessed as necrotic cells at 10 uM after 72 hrs by Annexin-V-FITC/propidium iodide staining based flow cytometry relative to control; format: functional; outline: as §2
ASPC1 [20] = test: Induction of apoptosis in human AsPC1 cells assessed as early apoptotic cells at 10 uM after 72 hrs by Annexin-V-FITC/propidium iodide staining based flow cytometry relative to control; format: functional; outline: as §2
ASPC1 [21] = test: Induction of apoptosis in human AsPC1 cells assessed as viable cells at 10 uM after 72 hrs by Annexin-V-FITC/propidium iodide staining based flow cytometry relative to control; format: functional; conditions: ASPC1, 72 h, read-out: Activity; outline: as §2
PANC-1 [22] = test: Antiproliferative activity against human PANC1 cells assessed as cell viability at 2 uM after 24 hrs by CCK8 assay relative to control; format: functional; conditions: PANC-1, 24 h, read-out: Activity
ASPC1 [23] = test: Antiproliferative activity against human AsPC1 cells assessed as cell viability at 10 uM after 48 hrs by CCK8 assay (reference value: 98.6%); format: functional; conditions: ASPC1, 48 h, read-out: Activity
ASPC1 [24] = test: Induction of apoptosis in human AsPC1 cells assessed as early apoptotic cells at 5 uM after 72 hrs by Annexin-V-FITC/propidium iodide staining based flow cytometry relative to control; format: functional; outline: as §2
ASPC1 [25] = test: Induction of apoptosis in human AsPC1 cells assessed as necrotic cells at 1 uM after 72 hrs by Annexin-V-FITC/propidium iodide staining based flow cytometry relative to control; format: functional; outline: as §2
ASPC1 [26] = test: Induction of apoptosis in human AsPC1 cells assessed as viable cells at 1 uM after 72 hrs by Annexin-V-FITC/propidium iodide staining based flow cytometry relative to control; format: functional; conditions: ASPC1, 72 h, read-out: Activity; outline: as §2
ASPC1 [27] = test: Induction of apoptosis in human AsPC1 cells assessed as late apoptotic cells at 5 uM after 72 hrs by Annexin-V-FITC/propidium iodide staining based flow cytometry relative to control; format: functional; outline: as §2
PANC-1 [28] = test: Antiproliferative activity against human PANC1 cells assessed as cell viability at 8 uM after 72 hrs by CCK8 assay (reference value: 97.5%); format: functional; conditions: PANC-1, 72 h, read-out: Activity
ASPC1 [29] = test: Induction of apoptosis in human AsPC1 cells assessed as late apoptotic cells at 10 uM after 72 hrs by Annexin-V-FITC/propidium iodide staining based flow cytometry relative to control; format: functional; outline: as §2
PANC-1 [30] = test: Antiproliferative activity against human PANC1 cells assessed as cell viability at 8 uM after 24 hrs by CCK8 assay relative to control; format: functional; conditions: PANC-1, 24 h, read-out: Activity
PANC-1 [31] = test: Antiproliferative activity against human PANC1 cells assessed as cell viability at 2 uM after 72 hrs by CCK8 assay (reference value: 97.5%); format: functional; conditions: PANC-1, 72 h, read-out: Activity
ASPC1 [32] = test: Antiproliferative activity against human AsPC1 cells assessed as cell viability at 5 uM after 72 hrs by CCK8 assay (reference value: 96.9%); format: functional; conditions: ASPC1, 72 h, read-out: Activity
ASPC1 [33] = test: Induction of apoptosis in human AsPC1 cells after 72 hrs by Annexin-V-FITC/propidium iodide staining based flow cytometry; format: functional, cell-based; outline: as §2

Structure (SMILES): CNC(=O)c1ccccc1Nc1nc(Nc2ccc(Oc3ccc(NS(=O)(=O)C(F)(F)F)cc3)cc2)ncc1Cl
IC50 (L02): 3.37 µM | IC50 (Ramos): 14.4 µM | IC50 (ASPC1 [1]): 2.39 µM | IC50 (NCI-H1975): 4.1 µM | IC50 (BXPC-3): 5.86 µM | IC50 (PANC-1 [2]): 1.75 µM

Structure (SMILES): CNC(=O)c1ccccc1Nc1nc(Nc2ccc(NS(=O)(=O)c3ccc(F)cc3)cc2)ncc1Cl
viability at 1.25 µM (ASPC1 [3]): 90% | viability at 0.5 µM (PANC-1 [4]): 71.6% | viability at 10 µM (ASPC1 [5]): 23.9% | viability at 8 µM (PANC-1 [6]): 21.3% | IC50 (L02): 11.5 µM | Activity (ASPC1 [7]): 27.3% | viability at 1.25 µM (ASPC1 [8]): 79.4% | Activity (ASPC1 [9]): 28.5% | viability at 5 µM (ASPC1 [10]): 79.4% | viability at 0.5 µM (PANC-1 [11]): 53.3% | viability at 2 µM (PANC-1 [12]): 39.3% | viability at 5 µM (ASPC1 [13]): 76% | viability at 1.25 µM (ASPC1 [14]): 52% | IC50 (Ramos): 2.18 µM | viability at 5 µM (ASPC1 [15]): 24% | viability at 10 µM (ASPC1 [16]): 52% | Activity (ASPC1 [17]): 1.1% | viability at 0.5 µM (PANC-1 [18]): 45.9% | Activity (ASPC1 [19]): 0.6% | Activity (ASPC1 [20]): 24.4% | viability at 10 µM (ASPC1 [21]): 12.1% | IC50 (ASPC1 [1]): 3.92 µM | viability at 2 µM (PANC-1 [22]): 68.8% | viability at 10 µM (ASPC1 [23]): 47.1% | IC50 (NCI-H1975): 3.71 µM | Activity (ASPC1 [24]): 21.8% | Activity (ASPC1 [25]): 0.6% | viability at 1 µM (ASPC1 [26]): 43.6% | IC50 (BXPC-3): 6.92 µM | Activity (ASPC1 [27]): 53.1% | viability at 8 µM (PANC-1 [28]): 17.2% | Activity (ASPC1 [29]): 62.9% | viability at 8 µM (PANC-1 [30]): 42.8% | IC50 (PANC-1 [2]): 0.53 µM | viability at 2 µM (PANC-1 [31]): 36.2% | viability at 5 µM (ASPC1 [32]): 49.1% | Activity (ASPC1 [33]): Dose-dependent effect

Structure (SMILES): CNC(=O)c1ccccc1Nc1nc(Nc2ccc(NS(=O)(=O)c3ccc(C)cc3)cc2)ncc1Cl
IC50 (L02): 28.7 µM | IC50 (Ramos): 6.17 µM | IC50 (ASPC1 [1]): 1.55 µM | IC50 (NCI-H1975): 7.07 µM | IC50 (BXPC-3): 19.4 µM | IC50 (PANC-1 [2]): 2.76 µM

More lines, main results first:

IC50 (Ramos): 20.3 µM | IC50 (ASPC1 [1]): 2.32 µM | IC50 (NCI-H1975): 9.56 µM | IC50 (BXPC-3): 23.1 µM | IC50 (PANC-1 [2]): 2.99 µM
Structure (SMILES): CNC(=O)c1ccccc1Nc1nc(Nc2ccc(NS(=O)(=O)c3ccc(C)cc3)c(C)c2)ncc1Cl
IC50 (L02): 27.5 µM

IC50 (Ramos): 12.1 µM | IC50 (ASPC1 [1]): 10.1 µM | IC50 (NCI-H1975): 8.5 µM | IC50 (BXPC-3): 22.5 µM | IC50 (PANC-1 [2]): > 40 µM
Structure (SMILES): CNC(=O)c1ccccc1Nc1nc(Nc2ccc(NS(=O)(=O)c3ccc(C)cc3)c(OC)c2)ncc1Cl
IC50 (L02): > 40 µM

IC50 (Ramos): 4.61 µM | IC50 (ASPC1 [1]): 1.78 µM | IC50 (NCI-H1975): 4.89 µM | IC50 (BXPC-3): 10.6 µM | IC50 (PANC-1 [2]): 0.03 µM
Structure (SMILES): CNC(=O)c1ccccc1Nc1nc(Nc2ccc(NS(=O)(=O)c3ccc(OC)cc3)c(C)c2)ncc1Cl
IC50 (L02): 2.88 µM
